Reference: ChEMBL document CHEMBL1125119, “Pyrroloisoquinoline antidepressants. 3. A focus on serotonin” (J Med Chem, 1990)

Key:
Rattus norvegicus [1] = test: Tested in vivo for serotonin syndrome antagonizing activity in rat at a dose of 4 mg/kg
Mus musculus [2] = test: Tested in vivo for head twitches antagonizing activity in mice; assay type: functional
Mus musculus [3] = test: In vivo effect on Tetrabenazine motor activity in mice following i.p. administration.; assay type: functional; details: ip
Rattus norvegicus [4] = test: Tested in vivo for serotonin syndrome antagonizing activity in rat at a dose of 5 mg/kg; assay type: functional
Mus musculus [5] = test: In vivo effect on Tetrabenazine ptosis activity in mice following i.p. administration.; assay type: functional; details: ip
[6] = target: dopamine transporter (Rattus norvegicus); test: Tested in vitro for dopamine(DA) neuronal uptake inhibition
Rattus norvegicus [7] = test: Tested in vivo for serotonin syndrome antagonizing activity in rat on oral administration; assay type: functional
[8] = target: norepinephrine transporter (Rattus norvegicus); test: Tested in vitro for norepinephrine (NE) neuronal uptake inhibition
Rattus norvegicus [9] = test: Tested in vivo for serotonin syndrome antagonizing activity in rat; assay type: functional
Rattus norvegicus [10] = test: Tested in vivo for serotonin syndrome antagonizing activity in rat at a dose of 40 mg/kg; assay type: functional; details: read-out: Inhibition
[11] = target: serotonin transporter (Rattus norvegicus); test: Tested in vitro for serotonin(5-HT) neuronal uptake inhibition
[12] = tested on: dopamine transporter (Rattus norvegicus); test: Tested in vitro for dopamine(DA) neuronal uptake inhibition; remark: listed apart in the source
[13] = tested on: serotonin transporter (Rattus norvegicus); test: Tested in vitro for serotonin(5-HT) neuronal uptake inhibition; remark: listed apart in the source
[14] = tested on: norepinephrine transporter (Rattus norvegicus); test: Tested in vitro for norepinephrine (NE) neuronal uptake inhibition; remark: listed apart in the source
Mus musculus [15] = test: Tested in vivo for head twitches antagonizing activity in mice at a dose of 5 mg/kg; assay type: functional
Summary of the method: (§1)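 Male Swiss CD-1 mice (19–24 g), 10 per dose, received test compound s.c. 30 min later they got a subthreshold dose of L-5-hydroxytryptophan (50 mg/kg i.p.). After 15 min acclimation, presence or absence of head twitches was scored over 2 min. Results were expressed as percent responding or as ED50 by probit analysis, using at least three doses.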

Rattus norvegicus [16] = test: Tested in vivo for serotonin syndrome antagonizing activity in rat at a dose of 4 mg/kg on oral administration; assay type: functional
Rattus norvegicus [17] = test: Tested in vivo for serotonin syndrome antagonizing activity in rat at a dose of 4 mg/kg; assay type: functional
Mus musculus [18] = test: Tested in vivo for head twitches antagonizing activity in mice at a dose of 2 mg/kg; assay type: functional
Summary of the method: as §1

## CSc1ccc([C@@H]2CN3CCC[C@H]3c3ccccc32)cc1
Rattus norvegicus [1]
  inhibition in vivo at 4 mg/kg: 4.5%
Mus musculus [2]; Mus musculus, read-out: ED50
  ED50: ~10 mg/kg
Mus musculus [3]
  ED50: > 30 mg/kg

## Clc1ccc([C@@H]2CN3CCC[C@@H]3c3ccccc32)cc1
Rattus norvegicus [4]
  inhibition in vivo at 5 mg/kg: 52%
Mus musculus [2]; Mus musculus, read-out: ED50
  ED50: 0.76 mg/kg
Mus musculus [5]
  ED50: 0.14 mg/kg
Mus musculus [3]
  ED50: 0.39 mg/kg

## NC(=O)c1ccc(C2CN3CCCC3c3ccccc32)cc1 (stereo unspecified)
[6]
  Ki: 84.5 nM
Rattus norvegicus [7]
  ED50: 4.5 mg/kg
[8]
  Ki: 90.2 nM
Mus musculus [2]; Mus musculus, read-out: ED50
  ED50: ~5 mg/kg

## N#Cc1ccc(C2CN3CCCC3c3ccccc32)cc1 (stereo unspecified)
Rattus norvegicus [9]
  ED50: 15 mg/kg
Mus musculus [2]; Mus musculus, read-out: ED50
  ED50: ~3 mg/kg

## C#Cc1ccc(C2CN3CCCC3c3ccccc32)cc1 (stereo unspecified)
Mus musculus [2]; Mus musculus, read-out: ED50
  ED50: ~1 mg/kg

## c1ccc([C@@H]2CN3CCC[C@@H]3c3ccccc32)cc1
Mus musculus [2]; Mus musculus, read-out: ED50
  ED50: > 25 mg/kg
Mus musculus [5]
  ED50: 0.07 mg/kg
Mus musculus [3]
  ED50: 0.34 mg/kg

## Br.CCSc1ccc(C2CN3CCCC3c3ccccc32)cc1 (stereo unspecified)
Mus musculus [2]; Mus musculus, read-out: ED50
  ED50: 0.54 mg/kg
Mus musculus [5]
  ED50: ~3 mg/kg
Mus musculus [3]
  ED50: > 10 mg/kg
Rattus norvegicus [10]
  inhibition in vivo at 40 mg/kg: 36%

## CSc1ccc(C2CN3CCCC3c3c(Br)cccc32)cc1.Cl (stereo unspecified)
Mus musculus [2]; Mus musculus, read-out: ED50
  ED50: > 5 mg/kg

## CSc1ccc(C2CN3CCCC3c3c(C#N)cccc32)cc1.Cl (stereo unspecified)
[6]
  Ki: 2800 nM
[8]
  Ki: 390 nM
[11]
  Ki: 14.7 nM
Mus musculus [2]; Mus musculus, read-out: ED50
  ED50: > 5 mg/kg

## CSc1ccc(C2CN3CCC[C@@H]3c3c(Cl)cccc32)cc1.Cl (stereo partly specified)
[6]
  Ki: 290 nM
[8]
  Ki: 23.1 nM
[11]
  Ki: 3 nM
Mus musculus [2]; Mus musculus, read-out: ED50
  ED50: 1.04 mg/kg
Mus musculus [5]
  ED50: 3 mg/kg
Mus musculus [3]
  ED50: 3 mg/kg

## COc1cc(OC)c2c(c1)C1CCCN1CC2c1ccc(SC)cc1.Cl (stereo unspecified)
[12]
  Inhibition: 67%
[13]
  Inhibition: 68%
[14]
  Inhibition: 55%
Mus musculus [2]; Mus musculus, read-out: ED50
  ED50: ~5 mg/kg

## CSc1ccc(C2CN3CCC[C@H]3c3c(Cl)cccc32)cc1.Cl (stereo partly specified)
[12]
  Inhibition: 10%
Mus musculus [15]
  inhibition in vivo at 5 mg/kg: 30%
[11]
  Ki: ~100 nM
[14]
  Inhibition: 10%
Mus musculus [5]
  ED50: 3 mg/kg
Mus musculus [3]
  ED50: ~1 mg/kg

## Br.CSc1ccc(C2CN3CCCC3c3c(C)cccc32)cc1 (stereo unspecified)
[6]
  Ki: 57.7 nM
[8]
  Ki: 11.5 nM
[11]
  Ki: 2.4 nM
Mus musculus [2]; Mus musculus, read-out: ED50
  ED50: 0.16 mg/kg
Mus musculus [5]
  ED50: ~1 mg/kg
Mus musculus [3]
  ED50: > 3 mg/kg

## CSc1ccc(C2CN3CCCC3c3ccc(Cl)cc32)cc1.Cl (stereo unspecified)
[6]
  Ki: 103 nM
Mus musculus [15]
  inhibition in vivo at 5 mg/kg: 30%
[8]
  Ki: 16.2 nM
[11]
  Ki: 8.6 nM
Mus musculus [5]
  ED50: > 3 mg/kg
Mus musculus [3]
  ED50: > 3 mg/kg

## CS(=O)(=O)c1ccc(C2CN3CCCC3c3ccccc32)cc1 (stereo unspecified)
Mus musculus [2]; Mus musculus, read-out: ED50
  ED50: ~5 mg/kg
Rattus norvegicus [16]; read-out: Inhibition
  inhibition in vivo at 4 mg/kg: 1.5%
Mus musculus [5]
  ED50: 30 mg/kg

## Clc1ccc(C2CN3CCCC3c3ccccc32)c(Cl)c1 (stereo unspecified)
Mus musculus [2]; Mus musculus, read-out: ED50
  ED50: ~5 mg/kg

## Clc1ccccc1C1CN2CCC[C@@H]2c2ccccc21 (stereo partly specified)
Rattus norvegicus [9]
  ED50: > 25 mg/kg
Mus musculus [2]; Mus musculus, read-out: ED50
  ED50: > 25 mg/kg
Mus musculus [5]
  ED50: 0.17 mg/kg
Mus musculus [3]
  ED50: > 60 mg/kg

## CSc1ccccc1C1CN2CCCC2c2ccccc21 (stereo unspecified)
Mus musculus [15]
  inhibition in vivo at 5 mg/kg: 30%

## COc1ccccc1C1CN2CCCC2c2ccccc21 (stereo unspecified)
Mus musculus [2]; Mus musculus, read-out: ED50
  ED50: 0.81 mg/kg
Rattus norvegicus [16]
  inhibition in vivo at 4 mg/kg: 5.2%
Mus musculus [5]
  ED50: ~0.3 mg/kg
Mus musculus [3]
  ED50: ~0.6 mg/kg

## FC(F)(F)c1ccc(C2CN3CCCC3c3ccccc32)cc1 (stereo unspecified)
Rattus norvegicus [17]
  inhibition in vivo at 4 mg/kg: 5.8%
[6]
  Ki: 128 nM
[8]
  Ki: 10.6 nM
Mus musculus [2]; Mus musculus, read-out: ED50
  ED50: 0.55 mg/kg
Mus musculus [5]
  ED50: ~2 mg/kg
Mus musculus [3]
  ED50: > 3 mg/kg

## CC(=O)Nc1ccc(C2CN3CCCC3c3ccccc32)cc1 (stereo unspecified)
Rattus norvegicus [9]
  ED50: 1.37 mg/kg
Mus musculus [2]; Mus musculus, read-out: ED50
  ED50: 0.31 mg/kg
Mus musculus [5]
  ED50: 0.04 mg/kg
Mus musculus [3]
  ED50: 0.04 mg/kg

## Clc1ccc(C2CN3CCCC3c3cc(Cl)ccc32)cc1 (stereo unspecified)
Rattus norvegicus [4]
  inhibition in vivo at 5 mg/kg: 22%
[6]
  Ki: 3.2 nM
[8]
  Ki: 3.2 nM
Mus musculus [18]
  inhibition in vivo at 2 mg/kg: 30%
Mus musculus [5]
  ED50: 4 mg/kg

## CSc1ccc(C2CN3CCC[C@@H]3c3ccccc32)cc1 (single isomer, unassigned; (+))
Mus musculus [2]
  ED50: 0.043 mg/kg

## CSc1ccc(C2CN3CCC[C@@H]3c3ccccc32)cc1 (single isomer, unassigned; (-))
Mus musculus [2]
  ED50: ~5 mg/kg

## CSc1ccc(C2CN3CCC[C@@H]3c3ccccc32)cc1 (stereo in doubt; 3b)
Rattus norvegicus [9]
  ED50: 0.2 mg/kg
Mus musculus [2]
  ED50: 0.081 mg/kg
Mus musculus [5]
  ED50: 0.4 mg/kg
Mus musculus [3]
  ED50: > 30 mg/kg

## C[S+]([O-])c1ccc(C2CN3CCCC3c3ccccc32)cc1 (stereo in doubt; 11a)
[12]
  Inhibition: 2%
[13]
  Inhibition: 12%
[14]
  Inhibition: 4%
Mus musculus [2]
  ED50: >5 mg/kg

## C[S+]([O-])c1ccc(C2CN3CCCC3c3ccccc32)cc1 (stereo in doubt; 11b)
[6]
  Ki: 6180 nM
[8]
  Ki: 723 nM
[11]
  Ki: 597 nM
Mus musculus [2]
  ED50: 0.55 mg/kg
Mus musculus [3]
  ED50: > 3 mg/kg

## CN(C)CCCC1(c2ccc(F)cc2)OCc2cc(C#N)ccc21 (stereo unspecified) [CITALOPRAM]
Rattus norvegicus [9]
  ED50: 0.78 mg/kg
Mus musculus [2]; Mus musculus, read-out: ED50
  ED50: 0.29 mg/kg

## COc1ccc(OC[C@H]2CN(C)CC[C@@H]2c2ccccc2)cc1 [FEMOXETINE]
Rattus norvegicus [9]
  ED50: 11.4 mg/kg
Mus musculus [2]; Mus musculus, read-out: ED50
  ED50: 3.3 mg/kg
Mus musculus [5]
  ED50: 2.1 mg/kg
Mus musculus [3]
  ED50: 3.5 mg/kg

## CNCCC(Oc1ccc(C(F)(F)F)cc1)c1ccccc1 (stereo unspecified) [FLUOXETINE]
Rattus norvegicus [9]
  ED50: 12.7 mg/kg
Mus musculus [2]; Mus musculus, read-out: ED50
  ED50: 0.43 mg/kg

## CN(C)CCCN1c2ccccc2CCc2ccccc21 [IMIPRAMINE]
Rattus norvegicus [9]
  ED50: > 25 mg/kg
Mus musculus [2]; Mus musculus, read-out: ED50
  ED50: > 50 mg/kg
Mus musculus [5]
  ED50: 0.98 mg/kg
Mus musculus [3]
  ED50: 0.58 mg/kg

## Fc1ccc([C@@H]2CCNC[C@H]2COc2ccc3c(c2)OCO3)cc1 [PAROXETINE]
Rattus norvegicus [9]
  ED50: 0.49 mg/kg
Mus musculus [2]; Mus musculus, read-out: ED50
  ED50: 0.062 mg/kg
